Data reported in the M2OR odorant receptor database.

Assays:
Conditions in all cases: stereoisomer not certain
OR52K2 (Homo sapiens) = OR52K2 (Homo sapiens) (UniProt Q8NGK3)
Summary of the method: (§1)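 Whether a receptor–molecule pair is responsive (active) rests on the original authors' judgment that its measured signal was statistically different from baseline. Pairs without that judgment are non-responsive (inactive). Sources used varied assay methods, commonly transient luciferase assays in mammalian cell lines.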

OR52L1 (Homo sapiens) [1] = target: OR52L1 (Homo sapiens) (UniProt Q8NGH7)
Summary of the method: as §1

OR52M1 (Homo sapiens) = OR52M1 (Homo sapiens) (UniProt Q8NGK5)
Summary of the method: as §1

OR52N1 (Homo sapiens) = OR52N1 (Homo sapiens) (UniProt Q8NH53)
Summary of the method: as §1

OR52N2 (Homo sapiens) = OR52N2 (Homo sapiens) (UniProt Q8NGI0)
Summary of the method: as §1

OR52N4 (Homo sapiens) = OR52N4 (Homo sapiens) (UniProt Q8NGI2)
Summary of the method: as §1

OR52N5 (Homo sapiens) = OR52N5 (Homo sapiens) (UniProt Q8NH56)
Summary of the method: as §1

OR52R1 (Homo sapiens) = OR52R1 (Homo sapiens) (UniProt Q8NGF1)
Summary of the method: as §1

OR52W1 (Homo sapiens) = OR52W1 (Homo sapiens) (UniProt Q6IF63)
Summary of the method: as §1

OR56A1 (Homo sapiens) = OR56A1 (Homo sapiens) (UniProt Q8NGH5)
Summary of the method: as §1

OR56A3 (Homo sapiens) = OR56A3 (Homo sapiens) (UniProt Q8NH54)
Summary of the method: as §1

OR56A5 (Homo sapiens) = OR56A5 (Homo sapiens) (UniProt P0C7T3)
Summary of the method: as §1

OR56B1 (Homo sapiens) = OR56B1 (Homo sapiens) (UniProt Q8NGI3)
Summary of the method: as §1

OR56B4 (Homo sapiens) = OR56B4 (Homo sapiens) (UniProt Q8NH76)
Summary of the method: as §1

OR5A1 (Homo sapiens) = OR5A1 (Homo sapiens) (UniProt Q8NGJ0)
Summary of the method: as §1

OR5A1 D183N = tested on: OR5A1 D183N
Summary of the method: as §1

OR5A2 (Homo sapiens) = OR5A2 (Homo sapiens) (UniProt Q8NGI9)
Summary of the method: as §1

OR52L1 (Homo sapiens) [2] = target: OR52L1 (Homo sapiens) (UniProt Q8NGH7); remark: listed apart in the source
Summary of the method: as §1

OR52Z1P (Homo sapiens) = OR52Z1P (Homo sapiens) (UniProt P0C646)
Summary of the method: as §1

OR56A4 (Homo sapiens) = OR56A4 (Homo sapiens) (UniProt Q8NGH8)
Summary of the method: as §1

Measured: odorant receptor agonist call

OR56B4 (Homo sapiens), sequence (Q8NH76 whole entry): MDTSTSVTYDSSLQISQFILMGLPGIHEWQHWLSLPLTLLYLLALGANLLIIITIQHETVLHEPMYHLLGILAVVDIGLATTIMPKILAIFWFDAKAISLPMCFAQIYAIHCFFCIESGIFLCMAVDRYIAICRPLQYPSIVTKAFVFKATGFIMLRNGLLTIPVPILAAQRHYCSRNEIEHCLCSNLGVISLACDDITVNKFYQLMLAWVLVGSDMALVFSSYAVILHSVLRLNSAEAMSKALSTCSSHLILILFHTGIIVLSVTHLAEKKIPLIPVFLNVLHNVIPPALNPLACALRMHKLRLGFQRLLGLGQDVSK
OR5A2 (Homo sapiens), sequence (Q8NGI9 whole entry): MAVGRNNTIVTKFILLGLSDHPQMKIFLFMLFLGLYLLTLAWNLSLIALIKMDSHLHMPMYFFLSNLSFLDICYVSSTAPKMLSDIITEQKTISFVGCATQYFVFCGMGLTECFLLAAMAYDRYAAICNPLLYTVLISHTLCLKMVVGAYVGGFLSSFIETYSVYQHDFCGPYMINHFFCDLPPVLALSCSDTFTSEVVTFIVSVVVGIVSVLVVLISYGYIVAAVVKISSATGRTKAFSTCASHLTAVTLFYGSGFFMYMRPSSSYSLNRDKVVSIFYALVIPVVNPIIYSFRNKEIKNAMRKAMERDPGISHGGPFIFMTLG
OR56A5 (Homo sapiens), sequence (P0C7T3 whole entry): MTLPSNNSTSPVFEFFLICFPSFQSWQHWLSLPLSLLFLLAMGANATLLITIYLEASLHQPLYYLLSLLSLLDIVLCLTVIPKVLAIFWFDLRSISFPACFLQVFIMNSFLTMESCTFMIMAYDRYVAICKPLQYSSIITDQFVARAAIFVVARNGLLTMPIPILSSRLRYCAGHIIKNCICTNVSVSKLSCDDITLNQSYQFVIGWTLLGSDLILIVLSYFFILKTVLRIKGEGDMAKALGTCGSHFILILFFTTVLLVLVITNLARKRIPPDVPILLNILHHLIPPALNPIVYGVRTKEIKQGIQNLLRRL
OR52N2 (Homo sapiens), sequence (Q8NGI0 whole entry): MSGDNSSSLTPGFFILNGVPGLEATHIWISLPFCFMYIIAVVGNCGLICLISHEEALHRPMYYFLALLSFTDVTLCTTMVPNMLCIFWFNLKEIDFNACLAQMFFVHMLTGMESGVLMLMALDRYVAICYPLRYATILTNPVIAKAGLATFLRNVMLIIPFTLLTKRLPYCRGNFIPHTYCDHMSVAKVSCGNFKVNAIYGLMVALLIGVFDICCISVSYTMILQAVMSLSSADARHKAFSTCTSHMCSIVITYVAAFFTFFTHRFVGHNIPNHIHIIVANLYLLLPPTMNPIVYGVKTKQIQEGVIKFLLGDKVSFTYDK
OR56B1 (Homo sapiens), sequence (Q8NGI3 whole entry): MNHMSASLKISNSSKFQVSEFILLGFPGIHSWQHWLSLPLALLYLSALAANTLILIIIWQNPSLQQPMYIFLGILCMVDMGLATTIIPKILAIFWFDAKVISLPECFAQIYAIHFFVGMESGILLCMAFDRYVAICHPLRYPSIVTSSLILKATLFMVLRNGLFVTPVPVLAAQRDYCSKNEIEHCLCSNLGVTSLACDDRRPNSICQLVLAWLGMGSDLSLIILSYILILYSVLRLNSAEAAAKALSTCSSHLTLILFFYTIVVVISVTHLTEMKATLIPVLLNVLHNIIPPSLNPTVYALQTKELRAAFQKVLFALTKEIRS
OR52N5 (Homo sapiens), sequence (Q8NH56 whole entry): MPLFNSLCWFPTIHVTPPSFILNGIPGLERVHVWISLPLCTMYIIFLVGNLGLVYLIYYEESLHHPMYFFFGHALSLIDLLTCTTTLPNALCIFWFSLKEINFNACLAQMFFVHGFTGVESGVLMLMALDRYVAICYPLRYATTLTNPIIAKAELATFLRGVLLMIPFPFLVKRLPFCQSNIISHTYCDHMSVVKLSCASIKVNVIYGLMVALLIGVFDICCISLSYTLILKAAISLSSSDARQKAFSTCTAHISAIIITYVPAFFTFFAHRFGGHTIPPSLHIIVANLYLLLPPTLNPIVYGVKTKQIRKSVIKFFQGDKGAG
OR5A1 (Homo sapiens), sequence (Q8NGJ0 whole entry): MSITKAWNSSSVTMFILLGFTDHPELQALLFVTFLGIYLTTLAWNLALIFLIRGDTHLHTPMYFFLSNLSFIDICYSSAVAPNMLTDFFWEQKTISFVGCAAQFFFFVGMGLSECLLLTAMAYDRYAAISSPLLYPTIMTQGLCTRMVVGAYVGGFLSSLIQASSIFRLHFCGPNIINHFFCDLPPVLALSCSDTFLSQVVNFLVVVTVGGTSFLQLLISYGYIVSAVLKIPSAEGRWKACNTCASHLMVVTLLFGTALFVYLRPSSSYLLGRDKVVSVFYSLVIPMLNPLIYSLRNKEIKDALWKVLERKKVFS
OR56A3 (Homo sapiens), sequence (Q8NH54 whole entry): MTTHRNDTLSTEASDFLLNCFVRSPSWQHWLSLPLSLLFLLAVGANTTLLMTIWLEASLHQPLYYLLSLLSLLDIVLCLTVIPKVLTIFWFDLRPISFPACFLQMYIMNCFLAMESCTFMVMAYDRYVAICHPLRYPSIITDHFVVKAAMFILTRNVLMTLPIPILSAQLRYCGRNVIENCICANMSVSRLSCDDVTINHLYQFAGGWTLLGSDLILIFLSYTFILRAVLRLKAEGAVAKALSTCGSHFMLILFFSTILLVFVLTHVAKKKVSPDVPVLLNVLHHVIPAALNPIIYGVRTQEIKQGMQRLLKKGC
OR52R1 (Homo sapiens), sequence (Q8NGF1 whole entry): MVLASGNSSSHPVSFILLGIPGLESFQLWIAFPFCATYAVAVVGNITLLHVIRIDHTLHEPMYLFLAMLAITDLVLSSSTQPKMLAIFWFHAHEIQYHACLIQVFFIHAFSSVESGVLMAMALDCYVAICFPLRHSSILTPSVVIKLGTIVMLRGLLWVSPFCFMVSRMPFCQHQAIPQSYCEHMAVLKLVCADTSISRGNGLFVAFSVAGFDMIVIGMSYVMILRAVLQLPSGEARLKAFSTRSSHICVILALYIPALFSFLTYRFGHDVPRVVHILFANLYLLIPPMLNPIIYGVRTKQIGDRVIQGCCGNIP
OR52W1 (Homo sapiens), sequence (Q6IF63 whole entry): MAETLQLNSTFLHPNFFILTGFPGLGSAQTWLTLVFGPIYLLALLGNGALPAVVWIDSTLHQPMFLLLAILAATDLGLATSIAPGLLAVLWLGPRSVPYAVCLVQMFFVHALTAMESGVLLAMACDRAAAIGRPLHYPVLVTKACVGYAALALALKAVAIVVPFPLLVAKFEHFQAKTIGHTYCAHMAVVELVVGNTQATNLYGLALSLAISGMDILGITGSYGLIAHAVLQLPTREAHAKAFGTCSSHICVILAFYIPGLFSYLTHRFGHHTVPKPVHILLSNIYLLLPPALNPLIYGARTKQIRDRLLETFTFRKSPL
OR52N1 (Homo sapiens), sequence (Q8NH53 whole entry): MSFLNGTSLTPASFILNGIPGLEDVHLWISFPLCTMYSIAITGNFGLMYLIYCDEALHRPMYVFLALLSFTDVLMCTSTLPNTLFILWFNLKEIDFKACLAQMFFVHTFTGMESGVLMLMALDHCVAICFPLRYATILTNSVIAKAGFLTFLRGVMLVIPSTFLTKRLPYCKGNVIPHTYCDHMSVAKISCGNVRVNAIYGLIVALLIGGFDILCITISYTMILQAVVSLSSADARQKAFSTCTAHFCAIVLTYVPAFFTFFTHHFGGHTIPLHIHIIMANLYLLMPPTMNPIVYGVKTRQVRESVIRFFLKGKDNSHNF
OR52N4 (Homo sapiens), sequence (Q8NGI2 whole entry): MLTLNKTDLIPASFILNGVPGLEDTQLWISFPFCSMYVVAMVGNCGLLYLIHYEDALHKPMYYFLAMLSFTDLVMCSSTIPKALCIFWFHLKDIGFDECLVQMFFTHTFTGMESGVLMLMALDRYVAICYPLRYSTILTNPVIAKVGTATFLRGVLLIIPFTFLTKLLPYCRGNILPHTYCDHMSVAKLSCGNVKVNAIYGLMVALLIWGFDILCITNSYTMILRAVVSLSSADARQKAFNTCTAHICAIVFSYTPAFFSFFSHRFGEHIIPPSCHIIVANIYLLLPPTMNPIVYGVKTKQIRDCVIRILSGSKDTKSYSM
OR52K2 (Homo sapiens), sequence (Q8NGK3 whole entry): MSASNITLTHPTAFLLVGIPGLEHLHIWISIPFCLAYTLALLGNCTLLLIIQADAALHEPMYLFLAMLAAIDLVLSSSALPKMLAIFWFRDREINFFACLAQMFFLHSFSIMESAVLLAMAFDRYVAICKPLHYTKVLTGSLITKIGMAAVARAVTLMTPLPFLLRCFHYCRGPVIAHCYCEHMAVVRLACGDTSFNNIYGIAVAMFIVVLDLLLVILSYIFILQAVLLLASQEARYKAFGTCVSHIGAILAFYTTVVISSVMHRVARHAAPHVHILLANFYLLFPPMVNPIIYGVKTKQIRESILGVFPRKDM
OR56A1 (Homo sapiens), sequence (Q8NGH5 whole entry): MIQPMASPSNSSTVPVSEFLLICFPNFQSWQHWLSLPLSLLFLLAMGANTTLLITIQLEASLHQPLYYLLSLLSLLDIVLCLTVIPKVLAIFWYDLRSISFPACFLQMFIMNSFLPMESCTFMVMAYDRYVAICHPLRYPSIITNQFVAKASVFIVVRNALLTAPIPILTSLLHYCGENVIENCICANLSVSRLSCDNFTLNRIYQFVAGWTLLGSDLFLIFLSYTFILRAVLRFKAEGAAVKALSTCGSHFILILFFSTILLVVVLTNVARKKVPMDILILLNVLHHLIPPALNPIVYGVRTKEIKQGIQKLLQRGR
OR52M1 (Homo sapiens), sequence (Q8NGK5 whole entry): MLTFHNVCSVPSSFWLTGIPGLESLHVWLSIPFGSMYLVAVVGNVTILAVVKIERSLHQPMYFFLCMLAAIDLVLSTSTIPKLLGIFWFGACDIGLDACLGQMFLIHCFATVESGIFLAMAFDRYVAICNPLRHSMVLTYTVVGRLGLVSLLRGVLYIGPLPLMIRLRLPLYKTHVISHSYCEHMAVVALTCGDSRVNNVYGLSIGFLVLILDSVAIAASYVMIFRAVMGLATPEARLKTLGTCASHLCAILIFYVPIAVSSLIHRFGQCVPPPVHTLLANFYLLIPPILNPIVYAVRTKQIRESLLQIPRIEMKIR
OR5A1 D183N, sequence (as listed by the source, stated change not applied): as the sequence (Q8NGJ0 whole entry) above, with D183N counted along it

C=CCOC(=O)Cc1ccccc1
inactive: OR52K2 (Homo sapiens) | OR52L1 (Homo sapiens) [1] | OR52M1 (Homo sapiens) | OR52N1 (Homo sapiens) | OR52N2 (Homo sapiens) | OR52N4 (Homo sapiens) | OR52N5 (Homo sapiens) | OR52R1 (Homo sapiens) | OR52W1 (Homo sapiens) | OR56A1 (Homo sapiens) | OR56A3 (Homo sapiens) | OR56A5 (Homo sapiens) | OR56B1 (Homo sapiens) | OR56B4 (Homo sapiens) | OR5A1 (Homo sapiens) | OR5A1 D183N | OR5A2 (Homo sapiens)

Cc1c([N+](=O)[O-])c(C)c([N+](=O)[O-])c(C(C)(C)C)c1[N+](=O)[O-]
inactive: OR52K2 (Homo sapiens) | OR52L1 (Homo sapiens) [2] | OR52M1 (Homo sapiens) | OR52N1 (Homo sapiens) | OR52N2 (Homo sapiens) | OR52N4 (Homo sapiens) | OR52N5 (Homo sapiens) | OR52R1 (Homo sapiens) | OR52W1 (Homo sapiens) | OR52Z1P (Homo sapiens) | OR56A1 (Homo sapiens) | OR56A3 (Homo sapiens) | OR56A4 (Homo sapiens) | OR56A5 (Homo sapiens) | OR56B1 (Homo sapiens) | OR56B4 (Homo sapiens) | OR5A1 (Homo sapiens) | OR5A2 (Homo sapiens)
